High-throughput results: PubChem, The Scripps Research Institute Molecular Screening Center
The list is not random: actives were taken first. Their share in the collection is about 1.8%.
M4 ag: CHRM4 agonism in calcium assay | P08173 | CHO-K1 hM4/Gqi5, Fluo-8 calcium fluorescence; vehicle 0%, full acetylcholine response 100% | activation, % at 3 µM | actives 0.14% (n = 360,000) | AID 624127;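 active means activation above the run mean over all test wells plus 3 SD, cut at about 32% in these data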;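 further: peak over basal fluorescence ratio per well then scaled between controls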
CHRM4 antagonist: blocks acetylcholine activation of human M4 receptor. P08173. CHO-hM4 cells, ACh EC80, Fluo-8 calcium fluorescence. inhibition, % at 3 µM. actives 0.73% (n = 360,000);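 active means inhibition above its plate's cutoff, the mean inhibition of sample wells plus 3 SD, cut at about 27% in these data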
M5 PAM: positive allosteric modulators of human muscarinic M5 receptor. activation, % at 3 µM. actives 0.3% (n = 360,000). CHO-K1 hM5, Fluo-8 calcium, ACh EC20 PAM; 0% = ACh EC20, 100% = ACh EC100. P08912;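 active means activation above the run cutoff, the mean activation of all test compounds plus 3 SD, cut at about 18% in these data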
Target sequence (P08912 whole entry, looked up): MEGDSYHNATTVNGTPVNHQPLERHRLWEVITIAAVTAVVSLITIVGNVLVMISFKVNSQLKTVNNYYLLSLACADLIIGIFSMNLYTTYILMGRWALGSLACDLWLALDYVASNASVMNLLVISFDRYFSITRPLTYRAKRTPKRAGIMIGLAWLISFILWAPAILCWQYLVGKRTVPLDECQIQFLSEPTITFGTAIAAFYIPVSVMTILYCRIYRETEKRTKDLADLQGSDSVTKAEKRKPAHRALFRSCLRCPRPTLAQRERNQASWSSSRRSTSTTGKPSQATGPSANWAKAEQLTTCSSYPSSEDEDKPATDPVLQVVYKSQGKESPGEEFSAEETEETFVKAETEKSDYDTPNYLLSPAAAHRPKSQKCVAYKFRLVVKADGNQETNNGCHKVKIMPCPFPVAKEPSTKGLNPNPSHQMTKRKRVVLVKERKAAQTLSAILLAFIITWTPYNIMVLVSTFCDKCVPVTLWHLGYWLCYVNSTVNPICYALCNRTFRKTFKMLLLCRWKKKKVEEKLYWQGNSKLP
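System – CHO-K1 hM5 cells · Compound – 3 µM, single dose · Incubation – compound preincubation 140 s before EC20 acetylcholine addition · Technique – Fluo-8 calcium fluorescence · Measure – Max/basal fluorescence ratio as % of EC20–EC100 ACh window · Benchmarks – low control EC20 acetylcholine (0%), high control EC100 acetylcholine (100%) · Replication – singlicate, one well per test compound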
CHRM4 PAM: CHRM4 positive allosteric modulation; CHO-K1 hM4/Gqi5, Fluo-8 calcium fluorescence, ACh EC20; 0% = ACh EC20, 100% = maximal ACh; activation, % at 3 µM; actives 0.4% (n = 360,000);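 active means activation above its plate's cutoff, the mean activation of sample wells plus 3 SD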
CHRM5 agonist: agonists of human muscarinic M5 receptor (CHRM5); P08912; CHO-K1 hM5 cells, Fluo-8 calcium fluorescence; 0% DMSO wells, 100% maximal acetylcholine response; activation, % at 3 µM; actives 0.19% (n = 360,000); AID 624037;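 active means activation above the run's mean over test compounds plus 3 SD, cut at about 23% in these data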;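 further: signal is peak over basal fluorescence ratio across the kinetic read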
M5 antag: antagonists of human muscarinic M5 receptor (CHRM5); actives 0.59% (n = 360,000); CHO-hM5 cells, Fluo-8 calcium fluorescence, ACh EC80; AID 624040; inhibition, % at 3 µM;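 active means inhibition above a per-plate cutoff, the mean of that plate's test compounds plus 3 SD, cut at about 27% in these data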
Numbers stand for hits; – = inactive; ! = not active in a repeat.

SMILES	M4 ag	CHRM4 antagonist	M5 PAM	CHRM4 PAM	CHRM5 agonist	M5 antag
O=C1NC[C@@H](CCCCN2CCN(CCc3ccc(O)cc3)C(=O)C2=O)N(CCC2CCCCC2)C1=O	–	–	–	–	–	–
C[C@H]1c2cccc(O)c2C(O)=C2C(=O)[C@]3(O)C(O)=C(C(N)=O)C(=O)[C@@H](N(C)C)[C@@H]3[C@@H](O)[C@@H]21	–	–	–	–	27	–
C#Cc1cccc(Nc2nc(NCc3ccccc3)nc3ccsc23)c1	–	27	–	–	–	–
COc1ccc(CNC(=O)c2sc(=O)n(Cc3ccc(-c4ccccc4)cc3)c2C)cc1OC	–	–	–	–	–	30
Nc1c(O)cccc1C(=O)O	–	–	–	–	–	–
CCCc1nc2ccc(C)cn2c1Cc1ccc(OC)cc1C	–	–	–	–	–	–
CCOc1ccc(-n2nnc3c(=O)n(CC(=O)N4CCCc5ccccc54)cnc32)cc1	–	88	–	–	–	–
COc1ccc(-c2ccc3[nH]c4c(c3c2)CCN2C(=O)[C@@H]([C@H](C)O)[C@@H](N(C)C(=O)Nc3ccc(F)cc3)C[C@@H]42)cc1	–	–	–	–	–	–
CC(OC(=O)Cc1n[nH]c(=O)c2ccccc12)C(=O)Nc1cc(Cl)cc(Cl)c1 (configuration not stated)	–	–	–	–	–	–
Cc1ccc(NC(=O)c2cc([N+](=O)[O-])ccc2N2CCOCC2)cc1S(=O)(=O)N(C)C	–	49	–	–	–	–
CCOC(=O)N1CCC(N2C(=O)c3ccc(C(=O)O)cc3C2=O)CC1	–	–	21	–	–	–
O=c1cc2c(nn1Cc1ccc(Cl)cc1)-c1ccccc1CC2	–	–	30	–	–	–
CCOC(=O)/C(=C/C=C1\Sc2cc(C)c(C)cc2N1CC)C(C)=O	–	–	–	–	–	–
C[C@@H](CSc1ccc(Br)cc1)CN1CC[C@H](NC(=O)OCc2ccccc2)CCC1=O	–	28	–	–	–	–
CC(=O)Nc1ccc(C(=O)N2CCCC(c3cc(C(=O)NCc4ccc(F)cc4)no3)C2)cc1 (configuration not stated)	–	–	–	–	–	–
Cc1ccccc1N(Cc1cc(=O)[nH]c2ccccc12)C(=O)C(C)C	–	–	–	–	–	–
CNc1cccc(-c2cc(OC)ccc2OC)n1	–	–	–	–	–	–
CCCCNC(=O)c1nc(-c2cnc(C)cn2)oc1-c1ccc(Cl)cc1	–	–	–	–	–	–
CC(C)C[C@H]1CNC(=S)N1CC1CCN(CCCC2CCCCC2)CC1	–	55	–	–	–	–
CCC(C)Sc1cccc(-c2nc3cc(C)ccn3c2NCc2ccccc2)c1 (configuration not stated)	–	44.1!	–	–	–	–
Cc1c(Cl)cccc1NC(=S)NCC1COc2ccccc2O1 (configuration not stated)	–	–	–	–	–	39
O=C(NC1CCCCC1)C(CCc1ccccc1)N1CCc2ccccc2C1 (configuration not stated)	–	–	–	–	–	–
O=C(Nc1ccc(F)cc1)C(c1cc2ccccc2o1)N1CCN(CC(=O)N2CCCC2)CC1 (configuration not stated)	–	–	–	–	–	–
CCn1c(SCC(=O)c2cc(C)n(CC3CCCO3)c2C)nc2ccccc21 (configuration not stated)	–	–	–	–	–	–
CC(c1ccc2ccccc2c1)c1ccccc1C(=O)O (configuration not stated)	–	–	–	–	–	–
SMILES	M4 ag	CHRM4 antagonist	M5 PAM	CHRM4 PAM	CHRM5 agonist	M5 antag
CCCCCCCCn1ccc(=N)cc1	–	–	20	–	–	–
CC(OC(=O)C1CCCCC1)C(=O)Nc1ccc(S(N)(=O)=O)cc1 (configuration not stated)	–	–	–	22.4	–	–
CC1CCCCN1C/C=C/c1ccccc1[N+](=O)[O-] (configuration not stated)	–	34	–	–	–	–
COc1cc(C=C2C(=O)C=CC2=O)ccc1O	–	31	–	–	–	–
O=C1NC[C@H](CCCCN2CCN(CCC3CCCCC3)C(=O)C2=O)N(CC2CCCCC2)C1=O	–	–	–	–	–	–
CC(=O)c1cc(C(=O)Nc2ccccc2C(=O)O)oc1C	–	–	–	32	–	–
COc1ccc(S(=O)(=O)N(C)C[C@@H]2OCc3cnnn3CCCC(=O)N([C@@H](C)CO)C[C@@H]2C)cc1	–	–	–	19.1	–	–
COCCN(Cc1ccc(OC)cc1)c1c(C)nc2ccc(C(=O)NCCc3c[nH]c4ccccc34)cn12	–	–	–	–	–	–
CCN1CCCC1CNC(=O)c1ccc(Sc2ccccc2Cl)c([N+](=O)[O-])c1 (configuration not stated)	–	97	–	–	–	–
CCOC(=O)c1ccc(NC(=S)N2CCCC(C(=O)OCC)C2)cc1 (configuration not stated)	–	–	–	–	–	–
Cc1cccc(N2CCN(C3C(=O)Nc4ccccc4-n4nnnc43)CC2)c1C (configuration not stated)	–	–	–	–	–	–
CCC(C)(C(=O)Nc1ccc(OC)cc1)N(C)C(=O)Cn1nnnc1N (configuration not stated)	–	–	19	–	–	–
S=C1N(c2ccccc2)C(c2ccc(Cl)cc2)N2CCCN12 (configuration not stated)	–	42	–	–	–	–
Cc1ccccc1C(=O)NCCN1CCC(n2c(=O)[nH]c3ccccc32)CC1	–	–	–	–	–	–
C=CCn1c2ccccc2c2nnc(SCC(N)=O)nc21	–	–	–	–	–	–
Cc1ccc2c(c1)/C(=N/OS(=O)(=O)c1ccccc1)CCS2	–	–	–	–	–	–
CCOC(=O)N1CCN(C(=O)CSCC(=O)Nc2nc(-c3ccc(OC)cc3)cs2)CC1	–	–	–	–	–	–
COc1cc2nc(N3CCN(C(=O)C4COc5ccccc5O4)CC3)nc(N)c2cc1OC (configuration not stated)	–	29.5	–	–	–	–
